Measurements published in ChEMBL document CHEMBL1138251, “Synthesis and evaluation of antiparasitic activities of new 4-[5-(4-phenoxyphenyl)-2H-pyrazol-3-yl]morpholine derivatives” (J Med Chem, 2007).
One block for each compound: values may come before it.

Tests used:
[1] = tested on: Trypanosoma cruzi; assay: Antiparasitic activity against Trypanosoma cruzi Tulahuen C4 in amastigotes stage
[2] = tested on: Trypanosoma brucei rhodesiense; assay: Antiparasitic activity against Trypanosoma brucei rhodesiense STIB900 in blood; type: functional, organism-based
Procedure, shortened: (§1)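 Microplate assay at pH 7.4. Organisms: L. donovani MHOM-ET-67/L82, T. b. rhodesiense STIB900, T. cruzi Tulahuen C4. Cytotoxicity used rat skeletal myoblast L-6 cells. Compounds were tested in duplicate at […], and actives were retested in duplicate down to 3.5 nM. IC50 was taken from sigmoidal inhibition curves. Reference standards: miltefosine (L. donovani), melarsoprol (T. b. rhodesiense), benznidazole (T. cruzi), podophyllotoxin (L-6).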

[3] = tested on: Leishmania donovani; assay: Antiparasitic activity against Leishmania donovani MHOM-ET-67/L82 in amastigotes stage; type: functional, organism-based
Procedure, shortened: as §1

[4] = tested on: Plasmodium falciparum; assay: Antiparasitic activity against chloroquine, pyrimethamine-resistant Plasmodium falciparum K1 erythrocyte stage
[5] = tested on: L6; assay: Cytotoxicity against rat L6 cells; type: cell-based
[6] = tested on: Trypanosoma brucei rhodesiense; assay: Antiparasitic activity against Trypanosoma brucei rhodesiense STIB900 in procyclic stage; type: functional, organism-based

SMILES: c1ccc(Oc2ccc(-c3cc(C4CCOCC4)[nH]n3)cc2)cc1
IC50 [1]: 59 µM
IC50 [2]: 3.2 µM
IC50 [3]: 6.4 µM
IC50 [4]: > 15 µM
IC50 [5]: 89.6 µM
IC50 [6]: 43 µM

SMILES: O=C(CC(=O)c1ccc(Oc2ccccc2)cc1)CN1CCOCC1
IC50 [1]: 20.6 µM
IC50 [2]: 18.9 µM
IC50 [3]: 5.2 µM
IC50 [4]: > 15 µM
IC50 [5]: 112 µM
IC50 [6]: 1 µM

SMILES: O=[N+]([O-])c1ccc(-n2nc(-c3ccc(Oc4ccccc4)cc3)cc2N2CCOCC2)cc1
IC50 [1]: > 67 µM
IC50 [2]: 28.8 µM
IC50 [3]: 4.8 µM
IC50 [4]: 3.7 µM
IC50 [5]: > 203 µM
IC50 [6]: > 203 µM

SMILES: CCCCCCCCCCCCCCCCOP(=O)([O-])OCC[N+](C)(C)C [MILTEFOSINE]
IC50 [3]: 0.26 µM

SMILES: Nc1nc(N)nc(Nc2ccc([As]3SCC(CO)S3)cc2)n1 (stereo unspecified) [MELARSOPROL]
IC50 [2]: 0.01 µM
IC50 [6]: 0.13 µM

SMILES: CSC(=CC(=O)c1ccc(Oc2ccc([N+](=O)[O-])cc2)cc1)SC
IC50 [1]: > 83 µM
IC50 [2]: 45.9 µM
IC50 [3]: 5.7 µM
IC50 [4]: > 13 µM
IC50 [5]: 156 µM
IC50 [6]: > 249 µM

SMILES: CCc1ccc(C(=O)CC(=O)C2CCOCC2)cc1
IC50 [1]: 54.9 µM
IC50 [2]: 20.9 µM
IC50 [3]: 9.8 µM
IC50 [4]: > 19 µM
IC50 [5]: 202 µM
IC50 [6]: 3.4 µM

SMILES: CCc1ccc(-c2cc(C3CCOCC3)[nH]n2)cc1
IC50 [1]: 114 µM
IC50 [2]: 28.6 µM
IC50 [3]: 15.1 µM
IC50 [4]: > 19 µM
IC50 [5]: 165 µM
IC50 [6]: 7.8 µM

SMILES: c1ccc(Oc2ccc(-c3cc(N4CCOCC4)on3)cc2)cc1
IC50 [1]: 46.5 µM
IC50 [2]: 5.9 µM
IC50 [3]: 12.7 µM
IC50 [4]: 10.5 µM
IC50 [5]: 172 µM
IC50 [6]: 75.2 µM

SMILES: c1ccc(Oc2ccc(-c3cc(N4CCOCC4)[nH]n3)cc2)cc1
IC50 [1]: 52 µM
IC50 [2]: 1 µM
IC50 [3]: 8 µM
IC50 [4]: > 15 µM
IC50 [5]: 61.6 µM
IC50 [6]: 40.7 µM

SMILES: O=C(CC(=O)C1CCOCC1)c1ccc(Oc2ccccc2)cc1
IC50 [1]: 54.6 µM
IC50 [2]: 25.8 µM
IC50 [3]: 4.6 µM
IC50 [4]: > 15 µM
IC50 [5]: 231 µM
IC50 [6]: 1.8 µM

SMILES: c1ccc(Oc2ccc(-c3cc(N4CCNCC4)[nH]n3)cc2)cc1
IC50 [1]: 9.5 µM
IC50 [2]: 1.1 µM
IC50 [3]: 25.8 µM
IC50 [4]: 6.6 µM
IC50 [5]: 18 µM
IC50 [6]: 4.7 µM

SMILES: O=[N+]([O-])c1ccc(Oc2ccc(-c3cc(N4CCOCC4)[nH]n3)cc2)cc1
IC50 [1]: > 81 µM
IC50 [2]: 4.4 µM
IC50 [3]: 22.3 µM
IC50 [4]: > 13 µM
IC50 [5]: > 245 µM
IC50 [6]: 93.4 µM

SMILES: CSC(=CC(=O)c1ccc(Oc2ccccc2)cc1)SC
IC50 [1]: 24.4 µM
IC50 [2]: 51.4 µM
IC50 [3]: 9.7 µM
IC50 [4]: > 15 µM
IC50 [5]: 34.5 µM
IC50 [6]: 16.6 µM

SMILES: Nc1ccc(-n2nc(-c3ccc(Oc4ccccc4)cc3)cc2N2CCOCC2)cc1
IC50 [1]: 22 µM
IC50 [2]: 10.3 µM
IC50 [3]: 10.5 µM
IC50 [4]: 6.5 µM
IC50 [5]: 61.6 µM
IC50 [6]: 61.7 µM

SMILES: CC(C)(C)OC(=O)N1CCN(c2cc(-c3ccc(Oc4ccccc4)cc3)n[nH]2)CC1
IC50 [1]: 12.8 µM
IC50 [2]: 2.9 µM
IC50 [3]: 2.3 µM
IC50 [4]: 8.1 µM
IC50 [5]: 30 µM
IC50 [6]: 17.6 µM

SMILES: Nc1ccc(Oc2ccc(-c3cc(N4CCOCC4)[nH]n3)cc2)cc1
IC50 [1]: > 89 µM
IC50 [2]: 17.7 µM
IC50 [3]: 20.3 µM
IC50 [4]: > 14 µM
IC50 [5]: > 267 µM
IC50 [6]: > 267 µM

SMILES: CSC(=CC(=O)c1ccc([N+](=O)[O-])cc1)SC
IC50 [1]: 54.6 µM
IC50 [2]: 224 µM
IC50 [3]: 20.2 µM
IC50 [4]: > 18 µM
IC50 [5]: 40.5 µM
IC50 [6]: > 334 µM

SMILES: c1ccc(Oc2ccc(-c3cc(CN4CCOCC4)[nH]n3)cc2)cc1
IC50 [1]: 45.3 µM
IC50 [2]: 4.1 µM
IC50 [3]: 15.6 µM
IC50 [4]: > 14 µM
IC50 [5]: 150 µM
IC50 [6]: 54.9 µM

IC50 [1]: 2.13 µM
SMILES: O=C(Cn1ccnc1[N+](=O)[O-])NCc1ccccc1 [BENZNIDAZOLE]
